About 1,200 (48%) of roughly 2,500 compounds were called active.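 How the source made its calls: active means mean activation above the low control average plus 3 SD, as set in the primary screen (cut at about 12% in these data); inactive means the rest.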 So high a share suggests a set chosen from earlier hits. Some of the results follow.
Target: Troponin I, cardiac muscle (Homo sapiens) + Troponin T, cardiac muscle (Homo sapiens) + Troponin C, slow skeletal and cardiac muscles (Homo sapiens) (UniProt P19429+P45379+P63316)
Assay: cardiac RTF calcium sensitivity activators, confirmation, biochemical, IANBD-TnC fluorescence, triplicate (AID 504383);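 further: 0% = DMSO at 0.472 mM calcium and 100% = DMSO at 2.9 mM calcium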
Details: IANBD-labeled cardiac RTF, Ca2+ sensitivity fluorescence; at 7.2 µM; active compounds read high; scaled from EC20 to saturating calcium; tested at EC20 calcium, 0.472 mM
Procedure, shortened: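 Material: labelled regulated thin filaments; Reagent: 0.472 mM calcium; Incubation: 15 min compound incubation with filaments at 25 °C; Detection: filament fluorescence intensity; Evaluation: fluorescence increase normalised to calcium controls; Benchmarks: low control EC20 calcium, high control EC100 calcium.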

SMILES	activation
COc1ccc(N/C=C\C(=O)c2ccc(Br)cc2)cc1OC	59.4% (active)
Cc1ccc2c(c1)CCCN2CC(=O)N(C)c1c(N)n(Cc2ccccc2)c(=O)[nH]c1=O	1.27% (inactive)
CCOc1ccc(N=C2NC(=O)S/C2=C\c2ccc(N(C)C)cc2)cc1	5340% (active)
COc1ccc(C(=O)NCC(=O)N2CCN(C(=O)c3ccco3)CC2)cc1OC	47.6% (active)
N=c1n(Cc2ccccc2)c2ccccc2n1CC(O)c1ccco1 (stereo not given)	29.1% (active)
CCc1ccccc1SCc1noc(C(=O)NCC2CCCO2)c1C(=O)O (stereo not given)	10.6% (inactive)
CCN1/C(=C/C=C/c2oc3ccc(-c4ccccc4)cc3[n+]2CC)Oc2ccc(-c3ccccc3)cc21	6.07% (inactive)
O=C(c1cnc2ccccc2n1)N1CCN(c2ccc(C(F)(F)F)cn2)CC1	32.8% (active)
NC(N)=NCc1cccc(I)c1	7.58% (inactive)
COc1cccc(CNC(=O)CN(C)S(=O)(=O)c2cnc[nH]2)c1	151% (active)
O=C(Cc1ccc(Cl)cc1)NNS(=O)(=O)c1ccc([N+](=O)[O-])cc1	275% (active)
C/C(=N/NC(=O)Nc1ccccc1)c1ccc(C)cc1	9.45% (inactive)
O=C(N/N=C/c1cccc([N+](=O)[O-])c1)c1cnccn1	3.15% (inactive)
Cn1nccc1NC(=O)Nc1cccc(Cl)c1Cl	51.6% (active)
CC1(C)CC(CC(=O)Nc2nccs2)(c2ccccc2)CCO1 (stereo not given)	604% (active)
O=C(N1CCOCC1)N1CCN(c2ccc(F)cc2)CC1	2.34% (inactive)
O=C1NC(=S)S/C1=C/c1ccc(N2CCOCC2)o1	18.5% (active)
CC1CCCCC1NS(=O)(=O)CCNC(=O)c1ccccc1 (stereo not given)	1.54% (inactive)
Cc1nnc(-c2ccccc2)c(=O)n1/N=C/c1c(O)ccc2ccccc12	5.78% (inactive)
O=C(Nc1ccc(C(=O)N2CCOCC2)cc1)Nc1cccc(Cl)c1	47.5% (active)
NC(=O)C1CCN(C(=O)c2ccc(-c3ccccc3)cc2)CC1	64.1% (active)
Cc1cc(C=C2C(=O)CCCC2=O)c(C)n1-c1ccccc1	3.1% (inactive)
COc1ccc(C2C(C(=O)c3cccs3)=C(O)C(=O)N2c2nnc(C)s2)cc1OC (stereo not given)	7.86% (inactive)
COc1ccc(N(C(=O)c2ccc(C)cc2)S(=O)(=O)c2cccs2)cc1	175% (active)

SMILES	activation
COc1ccc(C(=O)O)cc1S(=O)(=O)NCCc1ccccn1	5.17% (inactive)
CC(=O)c1cccc(-n2c(CCC(=O)O)ccc2-c2ccccc2)c1	7.99% (inactive)
CC(=O)Nc1ccc2cc3ccc(NC(C)=O)cc3nc2c1	43% (active)
Cc1cc(C(=O)COc2cccc3cccnc23)c(C)n1C	60.1% (active)
CN(C)C(CNC(=O)CSc1nc2ccccc2c(=O)n1Cc1ccco1)c1ccccc1 (stereo not given)	12.1% (active)
O=C(NCc1ccc(OC(F)(F)F)cc1)c1cccc2c1C(=O)c1ccc(N3CCCCC3)cc1S2(=O)=O	17.5% (active)
CC1=C(C(=O)N(C)C)C(c2ccc(C)s2)NC(=S)N1 (stereo not given)	0.74% (inactive)
CCN(CC)c1ccc2cc(C(C)=O)c(=O)oc2c1	0.78% (inactive)
O=C(Nc1cccc2c1N(C(=O)c1ccco1)CCC2)c1ccco1	25.9% (active)
CN(C)c1ccc(/C=C/C(=O)c2c(O)c3ccccc3oc2=O)cc1	12.3% (active)
CCC1OC23CCCCC2C(C#N)(C(=N)O3)C1(C#N)C#N (stereo not given)	10.4% (inactive)
COc1cc(/C=C2\Oc3cc(O)ccc3C2=O)ccc1O	-0.13% (inactive)
O=C(NCc1cccc(F)c1)c1cccc2c1C(=O)c1ccc(N3CCC(Cc4ccccc4)CC3)cc1S2(=O)=O	14.5% (active)
COc1cc([N+](=O)[O-])ccc1NC(=O)COC(=O)c1n[nH]c2ccccc12	6.72% (inactive)
Cc1ccc(C)c(N2CCN(C(=O)CN3C(=S)NC(C)(C)CC3C)CC2)c1 (stereo not given)	42.4% (active)
Cn1c(=O)c2c(nc(NCCNC(=O)c3ccco3)n2Cc2ccccc2Cl)n(C)c1=O	7.43% (inactive)
CC(C)C12CN(C(=O)c3ccccc3[N+](=O)[O-])CC(C(C)C)(CN(C(=O)c3ccccc3[N+](=O)[O-])C1)C2=O	6.99% (inactive)
O=C(Cc1nc2ccccc2[nH]c1=O)c1ccccc1	8.29% (inactive)
COc1ccc(O)c(/C=C2/SC(=S)N(Cc3ccccc3)C2=O)c1	0.43% (inactive)
COC(=O)C1=C(CSc2nc3c(cc2C#N)CN(C)CC3)OC(N)=C(C#N)C1c1ccc(F)cc1 (stereo not given)	-0.37% (inactive)
CCN1CC=C2C(C1)C(c1ccc(Cl)s1)C(C#N)=C(N)C2(C#N)C#N (stereo not given)	19.5% (active)
COc1cccc(C2C3CN(C)CC=C3C(C#N)=C(N)C2(C#N)C#N)c1OC (stereo not given)	8.43% (inactive)
CCOc1cc(/C=C2\NC(=O)NC2=O)cc([N+](=O)[O-])c1O	8.6% (inactive)
CCCn1c(=N)n(CC(O)c2ccco2)c2ccccc21 (stereo not given)	2.41% (inactive)

SMILES	activation
CCOc1cccc2c1OC1(C)CC2NC(=O)N1c1cccc(C(=O)NCc2ccccn2)c1 (stereo not given)	5.07% (inactive)
COCCCn1c(=O)/c(=C\c2ccccc2OC(C)C)s/c1=C(/C#N)C(=O)Nc1ccc(C(=O)O)cc1	8.94% (inactive)
N#CC1=C(N)Oc2ccc3ccc(O)cc3c2C1c1ccsc1 (stereo not given)	31.6% (active)
CCOc1ccc(N(C(=O)CNC(=O)c2ccco2)C(C(=O)NC2CCCC2)c2ccncc2)cc1 (stereo not given)	9.24% (inactive)
CCn1c(=N)n(CC(O)c2ccccc2)c2ccccc21 (stereo not given)	9.44% (inactive)
O=C1c2cccc3c(N4CCCCC4)ccc(c23)C(=O)N1CCO	185% (active)
COc1cc(NC(=O)C2CCCCN2)ccc1OCC(C)C (stereo not given)	15.1% (active)
Oc1ccc(-c2c(C3=CCCCC3)sc3ccccc23)cc1	125% (active)
NS(=O)(=O)c1ccc(-c2ccc(/C=C3\SC(=S)N(C4CCS(=O)(=O)C4)C3=O)o2)cc1 (stereo not given)	17.8% (active)
O=C1c2ccccc2-c2onc3c(N4CCN(CCO)CC4)cc(N4CCN(C(=O)c5ccco5)CC4)c1c23	7.32% (inactive)
CN(CC(=O)Nc1ccccc1Cl)C(=O)c1cc(=O)[nH]c2ccccc12	49.3% (active)
O=C(N/N=C/c1c(O)n(-c2ccc(Cl)cn2)c(=O)c2ccccc12)c1ccncc1	14.8% (active)
CS(=O)(=O)c1ccc(C(=O)OCC(=O)Nc2cccnc2Cl)cc1[N+](=O)[O-]	13.1% (active)
CCOC(=O)c1ccc(-n2c(CCC(=O)O)ccc2-c2cccs2)cc1	2.47% (inactive)
Cc1ccc(C)c(NC(=O)CCN2CCOCC2)c1	0.21% (inactive)
COc1ccc(CCNC(=O)CN(C)S(=O)(=O)c2ccc3c(c2)CCC(=O)N3)cc1OC	8.22% (inactive)
CC(C)c1ccc(/C=C2\Oc3c(ccc(O)c3CN3CCN(C)CC3)C2=O)cc1	7.76% (inactive)
CCCCOc1cccc(C2C(C(=O)c3cccs3)=C(O)C(=O)N2Cc2cccnc2)c1 (stereo not given)	-3.36% (inactive)
COc1cc2c(cc1OC)-c1cc3ccc4c(c3c[n+]1CC2)OCO4	15.6% (active)
CC(C)(Cc1cccc(CC(C)(C)C(=O)O)c1)C(=O)O	12% (active)
Cc1cc(C)c2c(SC(C)C)nc(N)nc2n1	18.3% (active)
COc1ccc(/C(C)=N/N2C(=O)c3ccccc3NC2c2ccc(O)c(OC)c2)cc1 (stereo not given)	9.34% (inactive)
O=C(CNCc1cccs1)Nc1cc(S(=O)(=O)N2CCCC2)ccc1Cl	17.9% (active)
COc1ccc2nc(-c3ccccn3)[nH]c2c1	93.2% (active)

SMILES	activation
O=C(C1=NN(c2ccccc2)C2C(=O)N(c3ccccc3Cl)C(=O)C12)c1ccccc1 (stereo not given)	13.6% (active)
COc1ccccc1N1CCN(c2ccc([N+](=O)[O-])cc2Cl)CC1	90.7% (active)
Oc1[nH]c2ccccc2c1N=Nc1ccc(F)cc1	109% (active)
CCOC(=O)c1cc2c(=O)n3ccccc3nc2n(CCOC)c1=NC(=O)c1c(-c2c(F)cccc2Cl)noc1C	8.32% (inactive)
C=C(C)c1cccc(C(C)(C)NC(=O)Nc2cccnc2)c1	15.5% (active)
O=c1[nH]c(-[n+]2ccccc2)c(/C=N/NC([S-])=Nc2ccccc2)s1	8.23% (inactive)
COc1ccccc1CNc1cc(C)ccc1C	1250% (active)
CCN=C(NC#N)SCc1c(F)cccc1Cl	11.4% (inactive)
C=CCOc1ccccc1CNc1cccc(F)c1	7.46% (inactive)
COC1=C/C(=C/c2c(N)n3cc(C)sc3nc2=O)C=CC1=O	4.28% (inactive)
CN(C)c1ccc(/C=C(\C#N)C(=O)Nc2nc3c(s2)CCN(Cc2ccccc2)C3)cc1	6.43% (inactive)
Cc1cc(C(=O)O)ccc1-c1ccc(/C=C2\SC(=O)N(CC(=O)Nc3ccc4c(c3)OCO4)C2=O)o1	11.4% (inactive)
Cc1ccc(C(=O)N2C(=O)C(c3ccccc3)Oc3ccccc32)cc1 (stereo not given)	5.01% (inactive)
NC(=O)c1c(N)sc2c1CCCCC2	7.59% (inactive)
OC(CNCC1CCCO1)Cn1c2ccc(Br)cc2c2cc(Br)ccc21 (stereo not given)	34.1% (active)
COc1cc(OC)c(OC)cc1/C=C/C(=O)c1ccc(NS(=O)(=O)c2ccc(C)cc2)cc1	8.63% (inactive)
O=C([O-])c1ccccc1-[n+]1c(-c2ccccc2)cc(-c2ccccc2)cc1-c1ccccc1	7.07% (inactive)
C[C@H]1CN([C@@H](C)CO)C(=O)c2cccc(NC(=O)c3nc4ccccc4s3)c2O[C@H]1CN(C)C(=O)Nc1ccc(F)cc1	12.9% (active)
O=C1NC(c2ccco2)Nc2sc3c(c21)CCN(Cc1ccccc1)C3 (stereo not given)	11.7% (active)
CCOC(=O)c1c(-c2ccccc2Cl)csc1NC(=O)c1cc(S(=O)(=O)N2CCOCC2)ccc1C	12.7% (active)
Cc1ccccc1C(=O)NC(=S)NC1CC1	0.94% (inactive)
CC(O)Cc1cn([C@@H](CCCCN)C(=O)N2CCNCC2)nn1 (stereo not given in full)	2.6% (inactive)
CS(=O)(=O)Nc1nc2n(n1)C(c1ccccc1)C=C(c1ccc(Br)cc1)N2 (stereo not given)	35.8% (active)
